# Assay outcomes as filed in PubChem BioAssay.
# Compounds with a hit are over-represented: about 2.5% of the library has one in this group of screens.
# SENP8 block-1: inhibitors of human SENP8 protease. recombinant SENP8, Nedd8 substrate fluorescence. AID 602440. 360,000 compounds, 0.64% hits. Q96LD8. inhibition, % at 20 µM; in the data active = inhibition mostly above about 40%, no sharp cut-off; inactive = mostly below about 27%
# Target sequence (Q96LD8 whole entry, looked up): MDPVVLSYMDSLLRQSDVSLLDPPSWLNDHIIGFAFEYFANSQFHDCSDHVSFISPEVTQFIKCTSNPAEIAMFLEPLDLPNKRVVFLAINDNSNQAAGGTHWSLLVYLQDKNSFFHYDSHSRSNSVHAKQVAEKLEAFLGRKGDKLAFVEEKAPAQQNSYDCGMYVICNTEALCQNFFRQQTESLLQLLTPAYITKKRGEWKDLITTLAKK
# SENP6 block: SENP6 protease inhibition; Q9GZR1; Recombinant SENP6 catalytic domain, aminoluciferin luminescence; inhibition, % at 10 µM; 330,000 compounds, 1.8% hits;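 active = inhibition above about 50% at the single tested dose, limit read from the data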;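 note: plate controls were DMSO wells with enzyme for no effect and DMSO wells lacking enzyme for full effect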
# SENP1 inh: inhibitors of human SENP1 SUMO protease catalytic domain. Q9P0U3. inhibition, % at 10 µM. 360,000 compounds, 0.21% hits. recombinant SENP1 catalytic domain, CyPet-SUMO1-YPet FRET cleavage. AID 624204;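 active = inhibition at least 30% at 10 µM, raw YFP signal under a set limit, fluorescence ratio 0.5 to 1.5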;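 note: 0% = enzyme with DMSO and 100% = no enzyme wells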
#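 material = recombinant human SENP1 catalytic domain, His6-tagged | quantity = 20 pM enzyme | reagent = 25 nM SUMO1 FRET substrate | compound dosing = 10 µM single point, 0.5% DMSO | timing = 50 min enzyme reaction, room temperature, light-protected | detection = FRET, CFP and YFP emission | control set = no-enzyme low, enzyme-DMSO high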
# SENP8 block-2: SENP8 protease inhibition. Q96LD8. purified SENP8, Z-RLRGG-aminoluciferin cleavage, luminescence. inhibition, % at 10 µM. 330,000 compounds, 1.2% hits. AID 2540; in the data active = inhibition above about 50%
# SENP7 block: blocks the human protease SENP7; AID 434973; Q9BQF6; inhibition, % at 5 µM; recombinant SENP7, Z-RLRGG-aminoluciferin luminescence, 40 min; 330,000 compounds, 1.5% hits;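 active = inhibition above about 50% at the single test dose, limit read from the data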;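 note: plate controls were DMSO with enzyme for no effect and no enzyme buffer wells for full effect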
# SENP8 conf: confirmation of human SENP8 protease inhibitors; Recombinant SENP8, Z-RLRGG-aminoluciferin luminescence, 60 min; shares compounds with SENP7 block; 6,200 compounds, 40% hits; AID 488912; inhibition, % at 12.5 µM;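 active = mean inhibition across replicates above about 50%, limit read from the data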
# SENP6 confirm: confirmation of human SENP6 protease inhibitors | shares compounds with SENP7 block | recombinant SENP6, Z-RLRGG-aminoluciferin luminescence | inhibition, % at 12.5 µM | 6,200 compounds, 58% hits | AID 488915
# SENP7 conf: human SENP7 inhibition, confirmed | AID 488917 | shares compounds with SENP7 block | recombinant SENP7, Z-RLRGG-aminoluciferin luminescence, 40 min | inhibition, % at 12.5 µM | 6,200 compounds, 69% hits
# Casp3 SENP sel: selectivity test for SENP inhibitors: human caspase-3 inhibition | shares compounds with SENP7 block | purified caspase-3, Z-DEVD-aminoluciferin luminescence, 60 min | inhibition, % at 12.5 µM | 6,200 compounds, 60% hits;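 active = mean inhibition above about 50%, limit read from the data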;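 note: plate controls were enzyme with DMSO for no effect and wells without caspase-3 for full effect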
# Target sequence (P42574 28-227 limits assumed): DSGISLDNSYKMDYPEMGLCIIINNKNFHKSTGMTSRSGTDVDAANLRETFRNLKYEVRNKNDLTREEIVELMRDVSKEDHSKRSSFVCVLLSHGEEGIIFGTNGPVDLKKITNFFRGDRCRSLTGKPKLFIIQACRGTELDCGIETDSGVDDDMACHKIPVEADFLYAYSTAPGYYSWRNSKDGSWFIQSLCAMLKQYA
# SENP luc ctr: counter-screen for SENP inhibitors: luminescence interference. inhibition, % at 12.5 µM. AID 488919. 6,200 compounds, 39% hits. shares compounds with SENP7 block. Pre-incubated SENP8/Z-RLRGG-aminoluciferin, luciferase luminescence interference;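 active = mean inhibition above about 50% when retested at one dose, limit read from the data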;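 note: plate controls were DMSO wells with completed reaction for no effect and substrate without enzyme for full effect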
# An asterisk follows results filed as active; i = inactive; . = no result given.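 Rule for the calls, unless noted: active = mean inhibition above about 50% in the one-dose retest (limit read from the data); inactive = the rest.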
SMILES,SENP8 block-1,SENP6 block,SENP1 inh,SENP8 block-2,SENP7 block,SENP8 conf,SENP6 confirm,SENP7 conf,Casp3 SENP sel,SENP luc ctr
N#Cc1cnc(Nc2nc3ccccc3o2)nc1-c1ccccc1,4,-30,1,-14,-1,.,.,.,.,.
O=C(Nc1ccc(N2CCCCCC2)cc1)c1ccc[nH]1,-5,66*,-1,56*,33,11,9,-2,-1,35
c1ccc2nc(-c3ccc(N4CCOCC4)cc3)ccc2c1,-281,93*,-61,81*,97*,66*,80*,93*,76*,39
Fc1cccc(/C=N/Nc2ccccn2)c1,8,43,-1,55*,74*,51*,79*,95*,77*,35
Cc1nn(-c2ccccc2)c(C)c1/C=N/NC(=O)CSc1nnc(-c2ccccc2)n1-c1ccc(Cl)cc1,8,-15,1,1,4,.,.,.,.,.
O=C(Nc1nc2c(F)cc(F)cc2s1)c1ccccn1,-8,70*,-8,64*,93*,61*,69*,31,79*,14
COC(=O)c1sccc1N/N=C/c1cccc(OC)c1O,-402,94*,-3,92*,99*,8,78*,87*,70*,31
CCCN1C2=C(C(=O)CC(C)(C)C2)C(c2ccc(F)cc2)C2=C1c1ccccc1C2=O (centres undefined),24,9,1,-2,13,.,.,.,.,.
CN(C(=O)COc1ccc2ccc(=O)oc2c1)C1CCS(=O)(=O)C1 (centres undefined),-291,12,1,2,92*,6,7,10,7,0
CCOC(=O)[C@]12CCCC=C1N(Cc1ccccc1)C(=O)[C@H](CC(=O)N1CCOCC1)C2,29,.,-1,.,.,.,.,.,.,.
Cc1[nH]n(-c2cccc(Cl)c2)c(=O)c1C=NCc1ccco1,13,52*,2,23,23,-6,-8,16,8,17
CCCCn1c(N)c(N(CCOC)C(=O)CN(C)S(=O)(=O)c2ccc(C)cc2)c(=O)[nH]c1=O,-10,-18,-9,-6,14,.,.,.,.,.
O=C(N/N=C/c1cccnc1)c1ccc2ccccc2c1O,-229,5,-1,-3,-2,.,.,.,.,.
Cc1oc2c(c1C(=O)N1CCC(C)CC1)C(=O)c1ccccc1C2=O,.,55*,.,26,28,18,52*,18,35,0
Cc1cc(C=C2C(=O)c3ccccc3C2=O)c(C)n1-c1ccccc1,-21,92*,-20,74*,93*,9,10,3,20,-3
CCC(Oc1ccc(C)c(C)c1)C(=O)N1CCCN(C)CC1 (centres undefined),4,3,1,4,5,.,.,.,.,.
COc1ccc(F)cc1-c1cc(C(=O)N2CCc3ccccc3C2)[nH]n1,9,.,-1,.,.,.,.,.,.,.
O=[N+]([O-])c1ccc(O)c(C=Nc2cccc3ncccc23)c1,2,90*,-5,75*,42,2,2,-2,2,-1
O=C(Nc1cccc(Cl)c1)c1ccc2c(c1)OCCO2,-3,91*,1,92*,95*,0,93*,101*,89*,94*
CCOC(=O)[C@H]1NN=C(C(=O)OC)[C@@H]1c1ccccc1,23,3,0,-2,2,.,.,.,.,.
O=[N+]([O-])c1nn(-c2ccc3c(c2)OCCO3)n(O)c1=NC1CCCCC1,26,28,4,3,4,.,.,.,.,.
CCc1ccc(N(C(=O)c2snc(C(N)=O)c2N)C(C(=O)NCC2CCCO2)c2ccco2)cc1 (centres undefined),-285,3,-20,-4,5,.,.,.,.,.
Cc1ccccc1C(=O)Nc1ccc2c(c1)OCCO2,17,63*,2,55*,69*,53*,52*,84*,85*,67*
COc1ccc(-c2noc(CCC(=O)N3CCN(c4ccccc4Br)CC3)n2)cc1,6,.,-2,.,1,.,.,.,.,.
OCCN=Cc1c(O)[nH]c2ccccc12,15,-8,3,-1,15,.,.,.,.,.
SMILES,SENP8 block-1,SENP6 block,SENP1 inh,SENP8 block-2,SENP7 block,SENP8 conf,SENP6 confirm,SENP7 conf,Casp3 SENP sel,SENP luc ctr
CCOc1ccc(N(CC)C(=O)CCS(=O)(=O)c2cccc3nonc23)cc1,-5,-2,2,3,2,.,.,.,.,.
COc1ccc(C(=O)Nc2ccccc2C(=O)O)cc1Cl,14,97*,-1,94*,92*,96*,97*,101*,95*,96*
N/C(=N\OC(=O)c1ccccc1Cl)c1cccnc1,11,65*,1,41,57*,56*,54*,82*,79*,64*
CCCN1C(=O)c2ccc(C(=O)Nc3ccccc3C(=O)O)cc2C1=O,18,89*,0,79*,16,86*,85*,97*,44,89*
Cc1cccc(/C(N)=N/OC(=O)c2cccnc2)c1,25,69*,-1,49,80*,47,54*,85*,84*,58*
COc1cc(Cl)c(NC2=CC(=O)C(=O)c3ccccc32)c(OC)c1,i,-12,-2,75*,60*,1,90*,74*,8,0
O=C(O)c1cc(N/N=C/c2ccncc2)ccc1Cl,-208,60*,0,37,41,58*,54*,85*,25,72*
Oc1ccc(N=Nc2c(O)ccc3ccccc23)cc1,9,69*,10,64*,-5,67*,68*,72*,12,18
CCOc1ccc(NCCC(O)c2ccc(F)cc2)cc1 (centres undefined),6,-28,3,5,-8,.,.,.,.,.
O=C(N/N=C/c1ccc2c(c1)OCO2)c1ccc(Cl)cc1Cl,3,-30,1,-4,4,.,.,.,.,.
Cn1cc(S(=O)(=O)NCc2ccc(Cl)cc2)c(=O)n(C)c1=O,22,-15,1,5,7,.,.,.,.,.
Cc1ccnc(NC(=O)c2ccc(Br)s2)c1,10,88*,1,82*,92*,86*,87*,98*,91*,88*
COc1ccc(C(=O)N=c2sc3ccccc3n2C)cc1,-433,1,3,69*,77*,15,23,24,17,9
Cc1c(NC(=O)c2cc(C(C)C)on2)c(=O)n(-c2ccccc2)n1C,7,-10,1,-3,4,.,.,.,.,.
Cc1ccc(-c2cc(C(=O)Nc3cccnc3)[nH]n2)c(O)c1C,24,98*,-2,93*,95*,96*,97*,101*,90*,96*
CC/C(C)=N/Oc1nc(C)cc(C)n1,20,-26,0,-3,5,.,.,.,.,.
